Measured values collected from several papers.
Protocols differ between the studies behind these lines.

For `O=C1O[C@H]([C@@H](O)CO)C(O)=C1O`, the inhibition was 53.7% (DPPH scavenging; absorbance; 80 µM).
`O=C1O[C@H]([C@@H](O)CO)C(O)=C1O` gave an inhibition of 38.9% (DPPH scavenging; 12.5 µg/mL).
`COc1cc(-c2ccc(-c3ccc(C(=N)N)nc3)s2)cc(OC)c1OC` gave a GI50 of 5.2 µM (NCI/ADR-RES; cell growth or viability; SRB).
`O=C(Nc1ccc2c(c1)OC(F)(F)O2)Nc1ccc(Cl)c(C(F)(F)F)c1` has an MIC of greater than 100 µM (Salmonella; microbial growth; clinical isolate).
The inhibition of `CN(O)N=Nc1ccc(S(=O)(=O)Nc2nccs2)cc1` is reported as 16.4% (DPPH scavenging; absorbance; 120 µg/mL).
With `COc1cc(C=Cc2cc(-c3ccccc3)nc(O)n2)ccc1O` the inhibition was 38.3% (DPPH scavenging; 12.5 µg/mL).
The inhibition of `CCCN(O)N=Nc1ccc(S(=O)(=O)Nc2cc(C)on2)cc1` is reported as 27.6% (DPPH scavenging; absorbance; 300 µg/mL).
For `Oc1ccc(Br)cc1C=NCCN1CCOCC1`, the inhibition was 28.6% (DPPH scavenging; absorbance; 120 µM).
The inhibition of `COc1cc(C=CC(=O)CC(c2ccc(N(C)C)cc2)n2ccnc2)ccc1O` (stereo not drawn) is reported as 42.7% (DPPH scavenging; 12.5 µg/mL).
With `O=S(=O)(Nc1nccs1)c1ccc(N=NN(O)c2ccccc2)cc1` the inhibition was 24.1% (DPPH scavenging; absorbance; 20 µg/mL).
`COc1cc(C=Cc2cc(-c3ccc(N(C)C)cc3)nc(O)n2)ccc1O` gave an inhibition of 71.7% (DPPH scavenging; 100 µg/mL).
`CCN(O)N=Nc1ccc(S(=O)(=O)Nc2nccs2)cc1` gave an inhibition of 9.02% (DPPH scavenging; absorbance; 60 µg/mL).
